Assay outcomes: PubChem BioAssay, SRMLSC
PostGolgi ctrl – growth of the yeast control strain, post-Golgi counter-screen; 98,000 compounds, 5% hits; AID 738; efflux-deficient yeast background strain, growth absorbance A615, 16 h; inhibition, % at 10 µM
PostGolgi yeast – growth inhibition of a yeast mutant, post-Golgi transport screen; post-Golgi transport phenotypic cell assay; inhibition, % at 10 µM; 98,000 compounds, 0.9% hits; AID 739;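 also: yeast cells grown in 1536-well plates; yeast grown about 18 h at 30C before absorbance read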
tolC growth inh – growth inhibitors of E. coli BW25113 tolC mutant; OD615; growth inhibition, % at 10 µM (by protocol); 65,000 compounds, 2.2% hits;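 active = growth inhibition at or above a cutoff equal to the mean over every tested compound plus 3 SD, cut at about 60% in these data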;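 also: growth measured after 20 h incubation at 37 °C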
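Test system – E. coli BW25113 ΔtolC::kan, tolC deletion mutant strain · Detection – OD at 615 nm · Buffer or medium – LB with kanamycin 50 µg/mL · Times – 20 h compound exposure of bacteria at 37 °C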
Ecoli WT expand – E. coli BW25113 growth inhibition, expanded screen; OD600 absorbance; growth inhibition, % at 100 µM; 98,000 compounds, 0.15% hits; AID 710;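 active = growth inhibition above about 50% at one test dose, limit read from the data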;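 also: growth measured after 20 h incubation at 37 °C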
Her2 expr inh – inhibitors of human Her2 kinase expression | HER2 level % of control, % at 10 µM | SKBR-3 HER2 protein level, AlphaScreen, 18-24 h; stronger effect = lower value | P04626 | 65,000 compounds, 0.69% hits;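 active = HER2 level under 5% of the carrier-only control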;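 also: lower value means stronger loss of Her2 protein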
Target sequence (P04626 whole entry, looked up): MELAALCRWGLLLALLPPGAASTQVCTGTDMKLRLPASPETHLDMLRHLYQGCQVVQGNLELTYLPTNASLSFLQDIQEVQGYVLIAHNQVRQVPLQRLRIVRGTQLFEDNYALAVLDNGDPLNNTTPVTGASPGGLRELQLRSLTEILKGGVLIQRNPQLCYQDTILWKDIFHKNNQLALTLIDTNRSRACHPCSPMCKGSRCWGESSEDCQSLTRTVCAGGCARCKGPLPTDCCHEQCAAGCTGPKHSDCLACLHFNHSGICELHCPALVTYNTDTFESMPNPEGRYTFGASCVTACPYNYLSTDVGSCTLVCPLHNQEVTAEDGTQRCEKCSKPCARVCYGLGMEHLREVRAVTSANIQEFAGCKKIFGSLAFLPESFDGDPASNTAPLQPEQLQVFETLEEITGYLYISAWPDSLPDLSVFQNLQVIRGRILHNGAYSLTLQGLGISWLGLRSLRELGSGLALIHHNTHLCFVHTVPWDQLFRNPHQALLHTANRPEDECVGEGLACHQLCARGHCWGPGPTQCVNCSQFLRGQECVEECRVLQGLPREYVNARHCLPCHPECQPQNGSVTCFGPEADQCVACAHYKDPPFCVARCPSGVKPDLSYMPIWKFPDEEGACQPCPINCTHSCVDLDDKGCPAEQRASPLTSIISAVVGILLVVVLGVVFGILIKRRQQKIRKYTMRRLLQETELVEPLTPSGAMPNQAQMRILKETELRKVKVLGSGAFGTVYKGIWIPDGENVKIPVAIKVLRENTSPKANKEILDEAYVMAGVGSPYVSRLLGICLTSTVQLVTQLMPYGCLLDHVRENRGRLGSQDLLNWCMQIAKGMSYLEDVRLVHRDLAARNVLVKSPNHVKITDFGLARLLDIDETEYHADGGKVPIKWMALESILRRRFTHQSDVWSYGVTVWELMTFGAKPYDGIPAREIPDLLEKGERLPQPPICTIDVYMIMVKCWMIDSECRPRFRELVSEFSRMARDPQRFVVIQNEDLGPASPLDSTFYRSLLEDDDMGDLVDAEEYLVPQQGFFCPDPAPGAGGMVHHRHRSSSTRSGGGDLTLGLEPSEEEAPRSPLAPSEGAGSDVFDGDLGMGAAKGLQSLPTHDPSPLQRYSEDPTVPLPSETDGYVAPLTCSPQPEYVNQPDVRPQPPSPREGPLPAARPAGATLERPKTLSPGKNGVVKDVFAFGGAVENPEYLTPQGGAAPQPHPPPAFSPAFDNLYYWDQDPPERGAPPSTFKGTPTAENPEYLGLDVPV
Numbers stand for hits; – = inactive; · = no result given. Compounds with a hit are over-represented: about 6.6% of the library has one in this group of screens. Rule as the data show it, unless noted: active = inhibition above about 30%; inactive = the rest.

SMILES	PostGolgi ctrl	PostGolgi yeast	tolC growth inh	Ecoli WT expand	Her2 expr inh
COC(=O)c1sc(S(=O)(=O)N2CCC(C(=O)O)CC2)c(C(=O)OC)c1C	–	–	·	–	·
CC(=O)CC(C)(C)n1nnc(-c2ccccc2)n1	–	–	–	–	–
CCOc1ccc(C2C(C(=O)c3ccco3)=C(O)C(=O)N2Cc2cccnc2)cc1 (configuration not stated)	–	–	–	–	–
O=C(COc1ccc(Br)cc1)Nc1ccc([N+](=O)[O-])cn1	–	–	·	–	·
O=c1c2ccccc2n(Cc2cccc(F)c2)c(=O)n1C1CCCC1	39.8	–	76.6	–	–
O=C(CN1CCN(S(=O)(=O)c2ccc(Br)cc2)CC1)Nc1ccc(F)cc1F	–	–	–	–	–
CCOC(=O)c1oc2ccccc2c1NC(=O)c1ccccc1OC	70	–	–	–	–
CCOC(=O)C1Cc2c([nH]c3ccccc23)C(C)N1 (configuration not stated)	–	–	–	–	–
CCCCn1c(N)c(N(CCOC)C(=O)CSc2nc3ccc(C)cc3[nH]2)c(=O)[nH]c1=O	–	–	–	–	–
Cc1cccc(S(=O)(=O)Nc2ccc(C)c3c2OC(C)(C)C3)c1	–	–	·	–	·
COc1ccc(CCN=CC2=C(O)CCCC2=O)cc1OC	–	–	–	–	–
O=C(C1CCCN(c2nnc(-n3cccc3)s2)C1)N1CCN(c2ccccc2)CC1 (configuration not stated)	41.1	–	–	–	–
CC(=O)Nc1ccc(-c2cc(-c3ccc(NC(C)=O)cc3)nc(-c3ccccc3)n2)cc1	–	–	·	–	·
Cc1ccc(C)n1CCN1CCN(CC(=O)Nc2cc(C(F)(F)F)ccc2Cl)CC1	–	–	–	–	–
CCc1ccc(N(CC(=O)Nc2nc3ccc(C)cc3s2)S(=O)(=O)c2c(C)noc2C)cc1	32	–	·	–	·
O=C(NCCCNCc1ccccc1)c1ccccn1	36	–	–	–	–
COc1ccc2nc3c(cc2c1)c(NC(=O)c1cccs1)nn3CC(C)C	37	–	78	–	–
CCOC(=O)C1=C(COc2ccc(F)cc2Cl)NC(=O)NC1c1cc(C)ccc1C (configuration not stated)	30	–	·	–	·
C=CCn1c(SCn2nnc3ccccc3c2=O)nnc1-c1ccc(Br)cc1	–	–	–	–	–
CCc1ccc(C2=NN(S(C)(=O)=O)C(c3cccs3)C2)cc1 (configuration not stated)	–	–	·	–	·
Cc1cc(N)n2ncc(-c3ccccc3)c2n1	–	–	–	–	–
Cc1ccc(-c2nn(-c3ccccc3)cc2CSC(=N)N)cc1	–	–	·	98	·
COc1ccc(NS(=O)(=O)c2ccc3oc4ccccc4c3c2)cn1	47	–	100	–	–
N#Cc1c(NC(=O)c2ccc(Br)o2)n(-c2ccccc2)c2nc3ccccc3nc12	·	·	61.7	·	–
O=C(C1CC(c2ccccc2O)=NO1)N1CCCCC1 (configuration not stated)	–	–	·	–	·
SMILES	PostGolgi ctrl	PostGolgi yeast	tolC growth inh	Ecoli WT expand	Her2 expr inh
Cc1nc(N2CCN(c3ccccc3)CC2)nc2c1C(=O)CCC2	–	–	90.8	–	–
O=S(=O)(c1ccc(-c2nc3ccccc3s2)cc1)N1CCCC1	–	–	·	–	·
O=C(Nc1ccc(S(=O)(=O)N2CCCCC2)cc1)c1ccccc1Cl	–	–	·	–	·
CCCNc1nc(Nc2ccc(C)cc2)nc(N2CCCC2)n1	35.7	–	·	–	·
Clc1ccc(-n2c(SC/C=C/c3ccccc3)nnc2-c2cccnc2)cc1	35	–	·	–	·
Cc1cc(N2CCCCC2)nc(SCc2ccc(C#N)cc2)n1	40	–	78	–	–
Cc1ccc(CNS(=O)(=O)c2ccc3oc(C(=O)O)c(C)c3c2)cc1	–	–	–	–	–
Cc1c(Br)c([N+](=O)[O-])nn1C(C)C(=O)NCc1cccnc1 (configuration not stated)	–	–	·	–	·
Cc1cc(C)cc(NCC(=O)Nc2c(C)cccc2C)c1	37.1	–	–	–	–
C=CCCC(=O)Nc1nc(C)c(-c2csc(Nc3cc(OC)ccc3OC)n2)s1	33	–	·	–	·
CNC(=O)c1sccc1SCc1c(Cl)cccc1Cl	46	–	·	–	·
COC(=O)c1sccc1-n1cccc1C(=O)C(=O)N1CC(C)OC(C)C1 (configuration not stated)	–	–	·	–	·
O=C(Nc1ccc2snnc2c1)N1CCSCC1	·	·	–	·	–
COc1ccc(-n2c(=O)c3ccccc3n(CC(=O)NC3CCCCC3)c2=O)cc1	–	–	·	–	·
Nc1c(S(=O)(=O)c2cccc(Cl)c2)c2nc3ccccc3nc2n1/N=C/c1ccc(O)c(O)c1	–	–	–	–	-13.1
